Laboratory results taken from paper PMC5701743 (Nature, 2017).
Positions count from the first letter of the chain named.

Biological target: T1, Vrg4 Tyr114Phe (Y114F) (Saccharomyces cerevisiae, UniProt P40107, Y114F)
T1 sequence (P40107 1-337 Y114F): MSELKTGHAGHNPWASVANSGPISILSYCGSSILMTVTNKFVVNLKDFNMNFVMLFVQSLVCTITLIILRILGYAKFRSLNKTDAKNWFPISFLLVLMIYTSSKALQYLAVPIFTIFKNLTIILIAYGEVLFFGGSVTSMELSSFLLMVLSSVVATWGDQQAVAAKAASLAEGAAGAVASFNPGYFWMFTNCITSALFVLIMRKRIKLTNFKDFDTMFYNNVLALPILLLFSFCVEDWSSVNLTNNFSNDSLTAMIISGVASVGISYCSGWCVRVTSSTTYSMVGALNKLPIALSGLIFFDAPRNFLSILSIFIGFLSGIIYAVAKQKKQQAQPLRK
Assay: IC50 curves, Vrg4 Tyr114Phe variant proteoliposomes
Assay type: biochemical
Settings: Tyr114Phe versus wild type
Method in brief: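 Wild-type or mutant Vrg4 was purified in DM and reconstituted at 80:1 lipid:protein into yeast polar lipid proteoliposomes. Reconstituted protein was matched by SDS-PAGE densitometry. Liposomes were substrate-loaded by freeze-thaw and extrusion. Uptake was started by adding 4 μg protein equivalent to 50 μl buffer (20 mM Hepes pH 7.5, 50 mM KCl, 2 mM MgSO4) with 0.5 μM 3H-GMP, then filtered and counted. IC50 from curves, mean of three independent experiments, s.d.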

Row | Affinity relative to wild type | Compound
1 | reduced the affinity | Nc1nc2c(ncn2[C@@H]2O[C@H](COP(=O)(O)OP(=O)(O)O[C@H]3O[C@H](CO)[C@@H](O)[C@H](O)[C@@H]3O)[C@@H](O)[C@H]2O)c(=O)[nH]1 [GDP-M, GDP-mannose]
2 | reduced the affinity | Nc1nc2c(ncn2[C@@H]2O[C@H](COP(=O)(O)O)[C@@H](O)[C@H]2O)c(=O)[nH]1 [GMP, guanine monophosphate]

Biological target: T2, wild type Vrg4 (Saccharomyces cerevisiae, UniProt P40107)
T2 sequence (P40107 1-337): T1 sequence (P40107 1-337 Y114F) with F114Y
Assay: Competition / IC50 of 3H-GMP uptake into wild type Vrg4 proteoliposomes
Assay type: biochemical
Settings: competition assay, n=4

Row | Competition of transport (recognition by the binding site) | Compound
3 | can also compete | C[C@@H]1O[C@H](OP(=O)(O)OP(=O)(O)OC[C@H]2O[C@@H](n3cnc4c(=O)[nH]c(N)nc43)[C@H](O)[C@@H]2O)[C@@H](O)[C@H](O)[C@@H]1O [GDP-F, GDP-fucose]
4 | most effective competitors of transport | Nc1nc2c(ncn2[C@@H]2O[C@H](COP(=O)(O)OP(=O)(O)O[C@H]3O[C@H](CO)[C@@H](O)[C@H](O)[C@@H]3O)[C@@H](O)[C@H]2O)c(=O)[nH]1 [GDP-M, GDP-mannose]
5 | can also compete | Nc1nc2c(ncn2[C@@H]2O[C@H](COP(=O)(O)OP(=O)(O)O)[C@@H](O)[C@H]2O)c(=O)[nH]1 [GDP]
6 | most effective competitors of transport | Nc1nc2c(ncn2[C@@H]2O[C@H](COP(=O)(O)O)[C@@H](O)[C@H]2O)c(=O)[nH]1 [GMP, guanine monophosphate]
7 | can also compete | Nc1nc2c(ncn2[C@@H]2O[C@H](COP(=O)(O)OP(=O)(O)O[C@H]3O[C@H](CO)[C@@H](O)[C@H](O)[C@H]3O)[C@@H](O)[C@H]2O)c(=O)[nH]1 [GTP-G, GDP-glucose]
8 | cannot inhibit | O=P(O)(O)OP(=O)(O)O [Pyrophosphate]
9 | very poorly recognised | Nc1nc2c(ncn2[C@@H]2O[C@@H]3COP(=O)(O)O[C@H]3[C@H]2O)c(=O)[nH]1 [cyclic GMP]
10 | very poorly recognised | Nc1nc2c(ncn2[C@@H]2O[C@H](CO)[C@@H](O)[C@H]2O)c(=O)[nH]1 [guanosine]

Biological target: T3, Vrg4 (Saccharomyces cerevisiae, UniProt P40107)
T3 sequence (P40107 1-337): T1 sequence (P40107 1-337 Y114F) with F114Y
Assay: not given
Assay type: biochemical
Settings: internal substrate; 0.5 μM 3H-GMP outside
Method in brief: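 Yeast Vrg4-GFP-His was galactose-induced, IMAC-purified in DDM, and then in DM reconstituted by dilution into yeast polar lipid vesicles at 80:1 lipid:protein and dialysed. Internal substrate was loaded by six freeze-thaw cycles and 0.4 μm extrusion. 4 μg protein was added to 50 μl of 20 mM Hepes pH 7.5, 50 mM KCl, 2 mM MgSO4 with 0.5 μM 3H-GMP. Samples were filtered, washed with cold water and scintillation-counted. ≥4 repeats, mean ± S.D.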

Row | Transport driven by substance inside the liposome | Compound
11 | poor transport | Nc1ncnc2c1ncn2[C@@H]1O[C@H](COP(=O)(O)O)[C@@H](O)[C@H]1O [AMP, adenine monophosphate]
12 | no significant transport | Nc1ccn([C@@H]2O[C@H](COP(=O)(O)O)[C@@H](O)[C@H]2O)c(=O)n1 [CMP, cytosine monophosphate]
13 | cannot be driven | Nc1nc2c(ncn2[C@@H]2O[C@H](COP(=O)(O)OP(=O)(O)OP(=O)(O)O)[C@@H](O)[C@H]2O)c(=O)[nH]1 [GTP]

Biological target: GDP-mannose transporter Vrg4 (Saccharomyces cerevisiae) (UniProt P40107)
Assay: crystal structure
Settings: not given

Row | stoichiometry N | Compound
14 | 2 | GDP-mannose transporter Vrg4 (from UniProt P40107 1-337) (natural protein)
